Laboratory results reported in ChEMBL document CHEMBL1944607, “7-Substituted-pyrrolo[3,2-d]pyrimidine-2,4-dione derivatives as antagonists of the transient receptor potential ankyrin 1 (TRPA1) channel: a promising approach for treating pain and inflammation” (Bioorg Med Chem, 2012).
Active and inactive are the calls of the source. No cut-off for these calls is given here.

Assays:
[1] = molecular target: T1, Transient receptor potential cation channel subfamily A member 1 (Homo sapiens, UniProt O75762); assay: Antagonist activity at human TRPA1 expressed in human IMR90 cells assessed as inhibition of acrolein-induced calcium influx after 40 mins by fluorescence analysis
[2] = molecular target: T1, Transient receptor potential cation channel subfamily A member 1; assay: Antagonist activity at human TRPA1 expressed in human IMR90 cells assessed as inhibition of acrolein-induced calcium influx at 30 uM after 40 mins by fluorescence analysis; assay type: functional, cell-based; conditions: IMR-90
In short: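 IMR90 fetal lung fibroblasts, which constitutively express human TRPA1, were grown in DMEM with 10% FBS and 2 mM L-glutamine at 37 °C under 5% CO₂, then plated on glass coverslips to 60% confluence. Cells were loaded with Fura-2 AM for 40 min at 37 °C in HEPES buffer (pH 7.4, 0.1% BSA). Single-cell F340/F380 ratio was recorded during acrolein challenge in the presence of antagonist. %inhibition is mean ± SEM from ≥25 cells across three experiments; IC₅₀ (with CI) comes from a variable-slope sigmoidal fit.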

[3] = molecular target: Transient receptor potential cation channel subfamily A member 1 (Rattus norvegicus) (UniProt Q6RI86); assay: Antagonist activity at Sprague-Dawley rat TRPA1 expressed in rat DRG neurons assessed as inhibition of acrolein-induced calcium influx at 3 uM after 40 mins by fluorescence analysis; assay type: functional
In short: (§1)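 DRG neurons came from male Sprague–Dawley rats (100 g). Ganglia were digested in HBSS with collagenase 1A (2 mg/ml) and trypsin (1 mg/ml) for 35 min at 37 °C, dissociated through 23–25 G needles in medium with 10% FBS and 10% horse serum, then filtered and centrifuged. Neurons were loaded with Fura-2 AM for 40 min at 37 °C in HEPES buffer (pH 7.4). F340/F380 was recorded under acrolein with antagonist present. %inhibition is mean ± SEM from ≥20 neurons across three experiments; IC₅₀ comes from a variable-slope sigmoidal fit.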

[4] = molecular target: Transient receptor potential cation channel subfamily A member 1 (Rattus norvegicus) (UniProt Q6RI86); assay: Antagonist activity at Sprague-Dawley rat TRPA1 expressed in rat DRG neurons assessed as inhibition of acrolein-induced calcium influx at 30 uM after 40 mins by fluorescence analysis; assay type: functional; in short: as §1
[5] = molecular target: Transient receptor potential cation channel subfamily A member 1 (Rattus norvegicus) (UniProt Q6RI86); assay: (§2) Antagonist activity at Sprague-Dawley rat TRPA1 expressed in rat DRG neurons assessed as inhibition of acrolein-induced calcium influx after 40 mins by fluorescence analysis; assay type: functional; in short: as §1
[6] = molecular target: Transient receptor potential cation channel subfamily A member 1 (Rattus norvegicus, UniProt Q6RI86); assay: as §2; assay type: functional; in short: as §1
[7] = molecular target: Transient receptor potential cation channel subfamily V member 1 (Rattus norvegicus) (UniProt O35433); assay: Antagonist activity at Sprague-Dawley rat TRPV1 expressed in rat DRG neurons assessed as inhibition of capsaicin-induced calcium influx after 40 mins by fluorescence analysis; assay type: functional
[8] = molecular target: T1, Transient receptor potential cation channel subfamily A member 1; assay: Antagonist activity at human TRPA1 expressed in human IMR90 cells assessed as inhibition of acrolein-induced calcium influx at 3 uM after 40 mins by fluorescence analysis; assay type: functional, cell-based; conditions: IMR-90
[9] = molecular target: T1, Transient receptor potential cation channel subfamily A member 1; conditions: IMR-90, 1 uM
[10] = molecular target: T1, Transient receptor potential cation channel subfamily A member 1; assay: Antagonist activity at human TRPA1 expressed in CHO cells assessed as inhibition of calcium influx; assay type: functional, cell-based

Transient receptor potential cation channel subfamily A member 1 (Rattus norvegicus, UniProt Q6RI86), sequence (Q6RI86 whole entry): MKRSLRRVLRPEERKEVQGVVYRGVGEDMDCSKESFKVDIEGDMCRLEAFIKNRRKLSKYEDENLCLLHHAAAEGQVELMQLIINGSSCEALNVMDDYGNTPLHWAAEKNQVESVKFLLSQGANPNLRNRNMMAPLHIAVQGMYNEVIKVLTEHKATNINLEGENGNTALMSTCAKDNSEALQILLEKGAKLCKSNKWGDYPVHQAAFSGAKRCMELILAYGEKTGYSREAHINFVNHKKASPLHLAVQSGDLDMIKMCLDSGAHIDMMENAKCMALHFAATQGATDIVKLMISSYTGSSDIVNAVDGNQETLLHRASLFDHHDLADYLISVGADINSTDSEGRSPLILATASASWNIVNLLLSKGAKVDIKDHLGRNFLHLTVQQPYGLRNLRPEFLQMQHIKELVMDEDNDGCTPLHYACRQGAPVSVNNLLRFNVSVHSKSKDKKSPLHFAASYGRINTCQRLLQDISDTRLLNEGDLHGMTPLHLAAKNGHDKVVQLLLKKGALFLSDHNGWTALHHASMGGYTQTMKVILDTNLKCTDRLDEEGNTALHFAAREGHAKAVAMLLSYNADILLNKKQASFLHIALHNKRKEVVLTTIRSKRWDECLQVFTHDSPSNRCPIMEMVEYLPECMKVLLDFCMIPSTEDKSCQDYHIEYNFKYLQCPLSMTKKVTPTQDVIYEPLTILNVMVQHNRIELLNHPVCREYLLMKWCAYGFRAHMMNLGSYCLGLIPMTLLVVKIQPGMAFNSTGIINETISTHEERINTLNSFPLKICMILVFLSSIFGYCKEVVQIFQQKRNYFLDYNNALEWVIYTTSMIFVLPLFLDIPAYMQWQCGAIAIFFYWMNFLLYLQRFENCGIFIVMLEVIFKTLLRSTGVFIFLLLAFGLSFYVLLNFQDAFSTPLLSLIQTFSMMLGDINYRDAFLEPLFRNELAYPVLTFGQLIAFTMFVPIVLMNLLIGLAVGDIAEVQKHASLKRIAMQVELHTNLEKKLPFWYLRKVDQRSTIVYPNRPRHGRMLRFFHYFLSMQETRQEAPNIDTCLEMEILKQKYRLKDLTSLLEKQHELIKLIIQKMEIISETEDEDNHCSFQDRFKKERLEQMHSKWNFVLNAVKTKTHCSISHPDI
Transient receptor potential cation channel subfamily A member 1 (Rattus norvegicus), sequence (Q6RI86 whole entry): as above
Transient receptor potential cation channel subfamily V member 1 (Rattus norvegicus), sequence (O35433 whole entry): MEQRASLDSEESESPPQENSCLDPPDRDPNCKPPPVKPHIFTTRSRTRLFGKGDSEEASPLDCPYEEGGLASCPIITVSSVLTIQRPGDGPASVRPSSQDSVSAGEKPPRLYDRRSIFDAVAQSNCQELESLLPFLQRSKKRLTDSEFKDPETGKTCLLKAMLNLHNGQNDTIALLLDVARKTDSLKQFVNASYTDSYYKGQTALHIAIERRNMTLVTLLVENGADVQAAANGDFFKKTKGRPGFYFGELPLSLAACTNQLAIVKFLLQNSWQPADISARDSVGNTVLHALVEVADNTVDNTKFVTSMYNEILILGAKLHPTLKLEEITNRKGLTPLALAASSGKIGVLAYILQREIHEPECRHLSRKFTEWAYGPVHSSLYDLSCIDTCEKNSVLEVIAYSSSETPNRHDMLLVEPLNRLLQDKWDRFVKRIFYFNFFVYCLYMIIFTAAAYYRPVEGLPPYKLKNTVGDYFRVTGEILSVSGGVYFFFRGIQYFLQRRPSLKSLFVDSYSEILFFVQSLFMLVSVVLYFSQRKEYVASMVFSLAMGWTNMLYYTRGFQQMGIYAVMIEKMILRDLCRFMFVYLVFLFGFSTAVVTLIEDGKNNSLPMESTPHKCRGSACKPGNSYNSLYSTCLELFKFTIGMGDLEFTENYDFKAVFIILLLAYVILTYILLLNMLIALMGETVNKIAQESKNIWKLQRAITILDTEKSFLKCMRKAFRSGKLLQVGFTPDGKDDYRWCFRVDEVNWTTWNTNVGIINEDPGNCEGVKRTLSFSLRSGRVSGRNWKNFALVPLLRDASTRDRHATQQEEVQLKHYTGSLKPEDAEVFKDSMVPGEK
T1 sequence (O75762 whole entry): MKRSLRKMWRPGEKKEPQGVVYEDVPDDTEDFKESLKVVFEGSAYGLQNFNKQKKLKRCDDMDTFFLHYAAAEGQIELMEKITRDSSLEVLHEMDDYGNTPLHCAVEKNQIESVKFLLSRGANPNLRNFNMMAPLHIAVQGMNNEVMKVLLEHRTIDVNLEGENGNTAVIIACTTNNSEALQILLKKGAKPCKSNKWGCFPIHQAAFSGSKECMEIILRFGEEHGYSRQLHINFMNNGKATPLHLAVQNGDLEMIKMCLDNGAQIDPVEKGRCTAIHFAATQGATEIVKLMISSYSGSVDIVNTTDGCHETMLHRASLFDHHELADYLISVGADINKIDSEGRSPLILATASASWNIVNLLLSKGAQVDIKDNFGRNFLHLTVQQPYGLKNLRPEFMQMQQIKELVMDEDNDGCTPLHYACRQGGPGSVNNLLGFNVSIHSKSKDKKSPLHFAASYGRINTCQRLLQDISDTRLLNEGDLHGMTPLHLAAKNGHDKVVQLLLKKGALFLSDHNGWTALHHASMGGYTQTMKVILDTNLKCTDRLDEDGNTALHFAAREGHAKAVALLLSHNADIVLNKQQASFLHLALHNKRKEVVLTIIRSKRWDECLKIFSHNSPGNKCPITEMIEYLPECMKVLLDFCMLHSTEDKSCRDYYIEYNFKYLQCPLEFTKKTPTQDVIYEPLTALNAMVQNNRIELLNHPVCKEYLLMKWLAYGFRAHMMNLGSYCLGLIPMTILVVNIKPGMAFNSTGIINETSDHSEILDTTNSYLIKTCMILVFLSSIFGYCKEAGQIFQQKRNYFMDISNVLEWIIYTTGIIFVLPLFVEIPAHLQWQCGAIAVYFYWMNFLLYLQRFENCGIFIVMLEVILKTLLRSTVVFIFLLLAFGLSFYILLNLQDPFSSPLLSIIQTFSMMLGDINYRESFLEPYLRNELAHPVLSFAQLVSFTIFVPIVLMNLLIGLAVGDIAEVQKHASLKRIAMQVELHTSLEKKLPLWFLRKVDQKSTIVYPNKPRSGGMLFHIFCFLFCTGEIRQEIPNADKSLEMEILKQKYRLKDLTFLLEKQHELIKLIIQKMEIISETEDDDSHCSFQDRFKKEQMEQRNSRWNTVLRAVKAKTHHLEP

Row | SMILES | inhibition [2] [%] | inhibition [3] [%] | inhibition [4] [%] | further results
1 | Cn1c(=O)c2c(ccn2CC(=O)Nc2ccc(C3CCCCC3)cc2)n(C)c1=O | < 50 | – | – | –
2 | Cn1c(=O)c2c(ccn2CC(=O)Nc2cccc(I)c2)n(C)c1=O | < 50 | – | – | –
3 | Cn1c(=O)c2c(ccn2CC(=O)Nc2nc(-c3ccc(F)cc3)cs2)n(C)c1=O | 82.8 | 3.6 | 99.2 | IC50 [1]: 4100 nM; inhibition [8]: 47.9%
4 | Cn1c(=O)c2c(ccn2CC(=O)Nc2nc(-c3ccccc3)cs2)n(C)c1=O | < 50 | – | – | –
5 | CC(=C\c1ccc(Cl)cc1)/C(C)=N/O [AP18 5] | 98.9 | 45.2 | 90.1 | IC50 [1]: 2200 nM; IC50 [6]: 3400 nM; inhibition [7]: inactive; inhibition [8]: 69.1%
6 | Cn1c(=O)c2c(ccn2CC(=O)Nc2ccc(N3CCOCC3)cc2)n(C)c1=O | < 50 | – | – | –
7 | CCCCCCc1ccc(NC(=O)Cn2ccc3c2c(=O)n(C)c(=O)n3C)cc1 | – | 35.5 | 93.3 | –
8 | Cn1c(=O)c2c(ccn2CC(=O)Nc2ccc(SC(F)(F)F)cc2)n(C)c1=O | < 50 | – | – | –
9 | Cn1c(=O)c2c(ccn2CC(=O)Nc2ccc(F)c(F)c2)n(C)c1=O | < 50 | – | – | –
10 | Cc1ccc(CNC(=O)Cn2ccc3c2c(=O)n(C)c(=O)n3C)cc1 | < 50 | – | – | –
11 | CC(C)c1ccc(NC(=O)Cn2cnc3c2c(=O)n(C)c(=O)n3C)cc1 | 97.5 | 80.7 | 99.8 | IC50 [6]: 2100 nM; inhibition [7]: inactive; inhibition [8]: 73.2%
12 | Cn1c(=O)c2c(ccn2CC(=O)Nc2nc(-c3ccc(F)c(C(F)(F)F)c3)cs2)n(C)c1=O | 99.3 | 80.6 | 99.6 | IC50 [1]: 1300 nM; inhibition [5]: Dose-dependent effect; IC50 [6]: 1300 nM; inhibition [7]: inactive; inhibition [8]: 76.1%
13 | Cn1c(=O)c2c(ccn2CC(=O)Nc2nc(-c3ccc(C(F)(F)F)cc3)cs2)n(C)c1=O | – | 58.3 | 80.2 | –
14 | CCCCCCc1ccc(-c2csc(NC(=O)Cn3ccc4c3c(=O)n(C)c(=O)n4C)n2)cc1 | – | 92.4 | 99.4 | –
15 | CN(C(=O)Cn1ccc2c1c(=O)n(C)c(=O)n2C)c1ccc(F)cc1 | < 50 | – | – | –
16 | COc1cccc(C2NC(=S)NC3=C2C(=O)c2ccccc23)c1 (centres undefined) | 98.8 | 40.2 | 99.5 | IC50 [1]: 1500 nM; IC50 [6]: 3400 nM; inhibition [7]: inactive; IC50 [10]: 128 nM; inhibition [8]: 83.1%
17 | Cn1c(=O)c2c(ccn2CC(=O)NC23CC4CC(CC(C4)C2)C3)n(C)c1=O | < 50 | – | – | –
18 | Cn1c(=O)c2c(ccn2CC(=O)Nc2ccc(F)cc2F)n(C)c1=O | < 50 | – | – | –
19 | Cn1c(=O)c2c(ccn2CC(=O)Nc2nc(-c3ccc(I)cc3)cs2)n(C)c1=O | < 50 | – | – | –

Continued, in another order:

Row | inhibition [2] [%] | inhibition [3] [%] | inhibition [4] [%] | SMILES | further results
20 | 99.1 | 58.8 | 99.7 | Cn1c(=O)c2c(ccn2CC(=O)Nc2ccc(C(F)(F)F)cc2)n(C)c1=O | IC50 [1]: 400 nM; inhibition [5]: Dose-dependent effect; IC50 [6]: 2800 nM; inhibition [7]: inactive; inhibition [8]: 99%; inhibition [9]: 88.7%
21 | – | 36.8 | 99.5 | Cn1c(=O)c2c(ccn2CC(=O)Nc2ccc(OC(F)(F)F)cc2)n(C)c1=O | –
22 | < 50 | – | – | CCN(CC)S(=O)(=O)c1ccc(NC(=O)Cn2ccc3c2c(=O)n(C)c(=O)n3C)cc1 | –
23 | < 50 | – | – | Cn1c(=O)c2c(ccn2CC(=O)NCCCc2ccccc2)n(C)c1=O | –
24 | < 50 | – | – | CC(C)c1ccc(NC(=O)Cn2ccc3c2c(=O)n(C)c(=O)n3C)cc1 | –
25 | 99 | 94.4 | 97.1 | CCCCc1ccc(NC(=O)Cn2ccc3c2c(=O)n(C)c(=O)n3C)cc1 | IC50 [1]: 1100 nM; inhibition [8]: 93.5%
26 | < 50 | – | – | COc1ccc(NC(=O)Cn2ccc3c2c(=O)n(C)c(=O)n3C)cc1 | –
27 | – | 10.7 | 95.8 | Cn1c(=O)c2c(ccn2CC(=O)Nc2ccc(C(C)(C)C)cc2)n(C)c1=O | –
28 | < 50 | – | – | Cn1c(=O)c2c(ccn2CC(=O)Nc2ccc(S(=O)(=O)NCc3ccccc3)cc2)n(C)c1=O | –
29 | – | 12.4 | 85.4 | Cn1c(=O)c2c(ccn2CC(=O)Nc2ccc(I)cc2)n(C)c1=O | –
30 | < 50 | – | – | Cn1c(=O)c2c(ccn2CC(=O)NCc2ccccc2)n(C)c1=O | –
31 | < 50 | – | – | Cn1c(=O)c2c(ccn2CC(=O)Nc2ccc(Cl)cc2)n(C)c1=O | –
32 | < 50 | – | – | Cn1c(=O)c2c(ccn2CC(=O)NCCc2ccccc2)n(C)c1=O | –
